Test results as given in BindingDB's records for doi:10.1021/jm960325j (Universit&#224, 1996).

Molecular target: Translocator protein (Rattus norvegicus, UniProt P16257)
Assay: Binding affinity against peripheral benzodiazepine receptor( PBR).
Procedure, shortened: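 Rat cerebral cortex membranes washed repeatedly at 50000g in 50 mM phosphate pH 7.4, 2.3 mg tissue per sample. Filtration, scintillation counting. IC50 by log-probit analysis over six concentrations in duplicate, means of three experiments. Maximal concentration 1000 nM.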

Chain of Translocator protein (P16257 whole entry, looked up): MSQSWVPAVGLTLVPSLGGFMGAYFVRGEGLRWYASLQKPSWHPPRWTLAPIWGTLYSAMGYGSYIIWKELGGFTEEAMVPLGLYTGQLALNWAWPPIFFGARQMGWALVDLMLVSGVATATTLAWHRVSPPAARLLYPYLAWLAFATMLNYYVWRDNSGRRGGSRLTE

| SMILES | IC50 |
| --- | --- |
| CCCCCCN(CCCCCC)C(=O)Cc1c2[nH]c3ccccc3cc-2c(=O)n1-c1ccc(Cl)cc1 [2-[2-(4-Chloro-phenyl)-1-oxo-2,3-dihydro-1H-pyrrolo[3,4-b]quinolin-3-yl]-N,N-dihexyl-acetamide] | > 1000 nM |
| CCCN(CCC)C(=O)Cc1c2[nH]c3ccccc3cc-2c(=O)n1-c1ccc(Cl)cc1 [2-[2-(4-Chloro-phenyl)-1-oxo-2,3-dihydro-1H-pyrrolo[3,4-b]quinolin-3-yl]-N,N-dipropyl-acetamide] | > 1000 nM |
| CCCN(CCC)C(=O)Cc1c2[nH]cccc-2c(=O)n1-c1ccc(Cl)cc1 [2-[6-(4-Chloro-phenyl)-5-oxo-6,7-dihydro-5H-pyrrolo[3,4-b]pyridin-7-yl]-N,N-dipropyl-acetamide] | > 1000 nM |
| O=c1c2ccc[nH]c-2cn1-c1ccc(Cl)cc1 [6-(4-Chloro-phenyl)-6,7-dihydro-pyrrolo[3,4-b]pyridin-5-one] | > 1000 nM |
